Where two headings read alike, the source gives them in different places.
What was measured:
[1] = test system: human primary cell cocultures (4H, LPS, SAg, BT, MyoF, /Mphg); assay: BioMAP Diversity Plus Panel; assay type: cell-based; settings: multicellular human primary cell systems
Summary of the method: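 An external provider ran BioMAP Diversity Plus profiling with each compound at the noted concentrations, scoring multiple end points per system. The systems were venular endothelial cells (4H), PBMC plus endothelial cells with LPS, PBMC plus endothelial cells with superantigen, B cells plus PBMC (BT), lung fibroblasts (MyoF), and macrophages plus venular endothelial cells. Etanercept and tofacitinib served as comparators.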

[2] = test system: R848 induced TNF in human whole blood; assay: Human whole blood cytokine release assay; assay type: cell-based
Summary of the method: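 Heparin-anticoagulated whole blood (human, mouse or rat), or PBMC derived from it, was incubated with test compound and then exposed to TLR ligand. Cytokines were measured by Meso Scale Discovery immunoassay. EC50 and Hill slope were fitted from concentration–response data, and free-drug potency was derived using measured protein binding values.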

[3] = test system: nuclear localization of IRF-5 in PBMCs; assay: Monocyte IRF5 nuclear localization assay; assay type: cell-based, human; settings: 100 nM, 2 hours
Summary of the method: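 Healthy-volunteer PBMCs were incubated with 100 nM test compound or none, then stimulated with R848 or SLE patient sera for 2 hours at 37°C. IRF-5 nuclear translocation was quantified by Amnis imaging cytometry.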

[4] = test system: whole blood 21-gene IFN gene signature; assay: Interferon signature modulation in Phase 1 MAD study in healthy volunteers; assay type: in vivo, human; settings: 300 mg modified-release qd
Summary of the method: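 In a randomized, double-blind phase I multiple-ascending-dose study, healthy volunteers received modified-release test compound 300 mg once daily (n = 7) or placebo (n = 11) for 14 days. PAXgene whole blood was drawn on day 0 before the first dose and on day 14 before the last dose. RNA was sequenced, and an equally weighted 21-gene IFN signature was scored as percent change, day 14 versus day 0.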

[5] = test system: human RA fibroblast-like synoviocytes; assay: Human RA-FLS assay; assay type: cell-based; settings: 100 nM
Summary of the method: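 Human RA fibroblast-like synoviocytes were incubated with 100 nM test compound or vehicle before adding 0.1 ng/ml IL-1β. IL-6, IL-8 and MMP-1 in supernatants were measured by Meso Scale Discovery assay and expressed as percent of vehicle control, separately per donor.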

[6] = test system: human macrophages stimulated with ACPA immune complexes; assay: Macrophage ACPA-IC induced TNFα assay; assay type: cell-based; settings: 100 nM inhibitor, 11 donors, mean ± SEM
Summary of the method: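 Human macrophages from 11 donors were preincubated with 100 nM inhibitor and then stimulated with anti-citrullinated protein antibody immune complexes. TNF in supernatants was measured by immunoassay and expressed as % of DMSO-only treatment (mean ± SEM), compared by paired t-test.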

[7] = test system: human plasmacytoid dendritic cells; assay: Plasmacytoid DC stimulation with SLE neutrophil supernatants; assay type: cell-based; settings: 200 nM preincubation; 24 hours; n = 5
Summary of the method: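 SLE patient neutrophils were induced to undergo NETosis with R837, and their supernatants were collected. Plasmacytoid DCs were FACS-sorted from the DC fraction of healthy-volunteer buffy coats. They were cultured in 40% neutrophil supernatant with or without 200 nM test compound for 24 hours. CD83 was measured by flow cytometry against isotype control; n = 5.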

[8] = test system: rat collagen-induced arthritis; assay: Rat collagen-induced arthritis model of RA; assay type: in vivo; settings: rat CIA; PF-06650833 3 mg/kg twice daily or tofacitinib 10 mg/kg daily, oral, 7 days; vehicle 0.786 ± 0.043; mean ± SEM, n = 10
[9] = test system: C-reactive protein (CRP) levels; settings: healthy volunteers; modified-release 300 mg daily; day 14; cited from earlier work
[10] = test system: human B cells primed with IFNα and stimulated with R848; assay: B cell maturation assay; assay type: cell-based
Summary of the method: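 Human B cells were isolated from Leukopaks and preincubated with 100 nM test compound, then given IFNα plus R848. Supernatants were harvested at 24 h for IL-6 and at 72 h for IL-10. Values are % of control; n = 6 donors, compared by paired t-test.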

[11] = test system: active rheumatoid arthritis; settings: patients with active RA and inadequate response to methotrexate; cited from earlier work
[12] = test system: pristane-induced lupus in BALB/c mice; assay: Pristane in vivo model of SLE; parameters: species or system mouse
MRL/lpr mice = assay: MRL/lpr in vivo model of SLE; parameters: species or system mouse
[13] = test system: human PBMCs stimulated with SLE immune complexes; assay: SLE-IC assay; assay type: cell-based; settings: 100 nM, 24 hours
Summary of the method: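 SLE immune complexes were made by purifying IgG from plasma of an anti-RNP/anti-dsDNA-positive SLE patient and mixing it with apoptotic cells. Human PBMCs were stimulated with these complexes with or without 100 nM test compound for 24 hours. IFNα in supernatant was measured by ELISA, and RSAD2, USP18 and GBP1 by qRT-PCR as relative quantification. n = 5 donors; analysed by 2-way ANOVA.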

What does the source list for `CC[C@@H]1[C@H](F)C(=O)N[C@@H]1COc1nccc2cc(C(N)=O)c(OC)cc12` [PF‐06650833, 1‐{[(2S,3S,4S)‐3‐Ethyl‐4‐fluoro‐5‐oxopyrrolidin‐2‐yl]methoxy}‐7‐methoxyisoquinoline‐6‐carboxamide]?
BioMAP phenotypic profile of inflammatory readouts [1]: greatest inhibition of inflammatory readouts in assays of innate immunity; EC50 ([2]; read-out: EC50 values across the preclinical assays): 2 to 10 nM; IC50 ([2]; read-out: IC50 total, human whole blood R848 induced TNF): 8.8 nM; nuclear localization of IRF-5 stimulated by R848 ([3]; without compound 23.0 ± 13.0, n = 3): 6.8 ± 4.4%; IRF-5 nuclear localization in response to SLE patient sera ([3]; without compound 38.6 ± 18.4, n = 12): 24.2 ± 13.0%; subjects with negative change of IFN gene score between day 0 and day 14 [4]: 6 of 7; reduction of IFN gene signature, median percent change day 14 vs day 0 ([4]; 14 days, n = 7, placebo +9.1%): 28.8%; difference in IFN gene signature change vs placebo ([4]; day 14): −37.9%; IL-1-induced cytokines in RA FLS [5]: did not inhibit; MMP induction by IL-1β in RA FLS [5]: able to block; cytokine and matrix metalloproteinase (MMP) release in response to all ligands profiled ([5]; RA FLS): substantially reduced; ACPA IC-induced TNF release, % of that seen with DMSO treatment alone [6]: 57.5 ± 17.9%; pDC CD83 up-regulation induced by neutrophil DAMPs [7]: significantly inhibited; paw volume on day 7 [8]: 0.555 ± 0.034 mL; CRP levels [9]: statistically significant reductions; activity at 0.1 µM ([10]; 24 h, read-out: B cell IL-6 production, % of control): 50 ± 16.7%; activity at 0.1 µM ([10]; 72 h, read-out: B cell IL-10 production, % of control): 41.3 ± 7.1%; disease activity in phase II study [11]: significant effects on disease activity; anti-SSA IgG at week 20 ([12]; 200mpk in chow weeks 8-20, control 7,693 ± 1,241): 2,726 ± 494 units/ml; anti-RNP IgG at week 20 ([12]; 200mpk in chow weeks 8-20, control 18,127 ± 7,902): 3,730 ± 2,861 units/ml; mean PAS area per tuft ([12]; kidney, week 20, pristane alone 1,252 ± 45, n = 8): 1,045 ± 47 μm^2; C3 and IgG deposition by immunohistochemistry (MRL/lpr mice; 200mg/kg in chow, 12-13 weeks): significantly reduced; anti-SSA (MRL/lpr mice; 200mg/kg in chow, 12-13 weeks): trends toward reductions; anti-dsDNA (MRL/lpr mice; 200mg/kg in chow, 12-13 weeks): trends toward reductions; anti-histone IgG (MRL/lpr mice; 200mg/kg in chow, 12-13 weeks): significantly reduced; glomerular nephropathy (MRL/lpr mice; 200mg/kg in chow, 12-13 weeks): significantly reduced; glomerular nuclear area by image analysis (MRL/lpr mice; 200mg/kg in chow, 12-13 weeks): significantly reduced; glomerular tuft area by image analysis (MRL/lpr mice; 200mg/kg in chow, 12-13 weeks): significantly reduced; histologic kidney inflammation (MRL/lpr mice; 200mg/kg in chow, 12-13 weeks): significantly reduced; lymphadenopathy (MRL/lpr mice; 200mg/kg in chow, 12-13 weeks): significantly reduced; splenomegaly (MRL/lpr mice; 200mg/kg in chow, 12-13 weeks): trends toward reductions; tubular injury (MRL/lpr mice; 200mg/kg in chow, 12-13 weeks): trends toward reductions; IFNα release from PBMCs stimulated with SLE ICs ([13]; n = 5 donors): inhibited IFNα release in all donors; induction of 3 IFN-responsive genes (RSAD2, USP18, and GBP1) ([13]; SLE ICs, PBMCs): inhibited

Which results are given for `C[C@@H]1CCN(C(=O)CC#N)C[C@@H]1N(C)c1ncnc2[nH]ccc12` [tofacitinib, reference compound]?
BioMAP phenotypic profile of inflammatory readouts [1]: no impact on assays of innate immunity; paw volume on day 7 [8]: 0.371 ± 0.044 mL

With `N#CN1CCCC(n2nc(-c3ccc(Oc4ccc(F)cc4F)cc3)c(C(N)=O)c2N)C1` (stereo not drawn) [PF‐06250112, reference compound] as the molecule, how does the “all renal histologic pathology end points other than PAS area per tuft” value (MRL/lpr mice; 30 mg/kg PO qd) read?
The value was “significantly reduced”.

What about the autoantibody titers (MRL/lpr mice; 30 mg/kg PO qd) of the same molecule?
The autoantibody titers was “significantly reduced”.

For Etanercept, which “BioMAP phenotypic profile of inflammatory readouts” value [1] is on record?
The value was “predominant activity in the myofibroblast‐ and macrophage‐containing assays”.

From publication PMC8671219 (Arthritis & Rheumatology (Hoboken, N.j.), 2021)
